# Shown are actives, neighbours in structure and some others; about 1.6% of the full set was active somewhere.
# proCasp7 act: counter-screen: procaspase-7 (human) activation. recombinant procaspase-7, Ac-DEVD-pNA absorbance 405 nm; D23A/D198A/D206A triple mutant, cannot self-cleave; scale: DMSO 0, 5 µM enzyme 100. activation, % at 8.5 µM. 330,000 tested, 0.093% active. AID 463210;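 active = percent activation above the screen-wide mean plus 3 SD, cut at about 25% in these data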
# Target sequence (P55210 whole entry D23A/D198A/D206A): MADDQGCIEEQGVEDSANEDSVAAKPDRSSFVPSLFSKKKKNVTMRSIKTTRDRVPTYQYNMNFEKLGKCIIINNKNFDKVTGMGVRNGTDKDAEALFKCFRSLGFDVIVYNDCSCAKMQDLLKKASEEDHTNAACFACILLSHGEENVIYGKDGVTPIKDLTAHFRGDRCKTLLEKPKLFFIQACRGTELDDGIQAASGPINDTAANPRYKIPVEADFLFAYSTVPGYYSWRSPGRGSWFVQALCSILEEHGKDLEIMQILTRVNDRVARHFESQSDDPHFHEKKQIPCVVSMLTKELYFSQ
#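 buffer or medium = Zinc-free HEPES/NaCl buffer, pH 7.4 | material = Procaspase-7 triple mutant (PC-7 D3A) | input = 2 µM procaspase-7 mutant as dispensed | signal = Epi-absorbance of released pNA at 405 nm, two timepoints | timing = 1 h preincubation, 2 h reaction | replicates = singlicate compound testing | evaluation = % activation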
# Neddyl block: inhibitors of human cullin neddylation. P61081+Q13564. TR-FRET cullin neddylation, biochemical. calls only at 25 µM. 360,000 tested, 0.58% active. AID 651699; in the data active = inhibition above about 36%
# procasp3 activ: activates human procaspase-3; 330,000 tested, 0.11% active; activation, % at 8.5 µM; recombinant procaspase-3 D3A, Ac-DEVD-pNA absorbance 405 nm; AID 463141; P42574;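 active = activation above the mean of all tested compounds plus 3 SD, cut at about 21% in these data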
# Target sequence (P42574 whole entry D9A/D28A/D175A): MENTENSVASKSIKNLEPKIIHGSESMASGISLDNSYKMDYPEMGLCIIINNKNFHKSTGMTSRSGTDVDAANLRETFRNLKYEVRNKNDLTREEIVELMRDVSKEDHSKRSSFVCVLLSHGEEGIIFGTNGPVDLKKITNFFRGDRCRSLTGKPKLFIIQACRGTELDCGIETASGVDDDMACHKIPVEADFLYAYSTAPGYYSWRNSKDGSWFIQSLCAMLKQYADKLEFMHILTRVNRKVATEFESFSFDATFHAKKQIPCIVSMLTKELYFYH
#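 Technique: 405 nm absorbance of p-nitroaniline, reads at 0 and 120 min; Test system: Procaspase-3 D3A mutant; Incubation: 1 h enzyme-compound preincubation, then 2 h substrate reaction, 25 °C; Repeats: singlicate, each compound tested once; Benchmarks: low control DMSO wells, high control DMSO plus 5 µM PC-3 D3A.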
# proKLK7 act: proKLK7 (human) activation, primary screen | P49862 | purified proKLK7, EDANS-DABCYL substrate fluorescence; 100% is mature enzyme control, 0% vehicle | activation, % at 7 µM | 370,000 tested, 0.9% active | AID 652039;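 active = activation above the mean of all tested compounds plus 3 SD, computed per campaign excluding outliers beyond control limits, cut at about 13% in these data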
# proKLK7 act conf: proKLK7 activation, confirmation | shares compounds with proKLK7 act | purified proKLK7, EDANS-DABCYL substrate fluorescence; scaled: vehicle 0, mature enzyme 100 | activation, % at 7 µM | 3,200 tested, 68% active;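 active = activation, as change over the incubation, above the mean of all tested compounds plus 3 SD, cut at about 13% in these data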
# EDANS-DABCYL int: counter-screen for kallikrein-7 activators: EDANS-DABCYL optical interference; AID 686952; activation, % at 7 µM; EDANS-DABCYL substrate fluorescence interference, no enzyme, 4 h; solvent 0%, active enzyme control 100%; shares compounds with proKLK7 act; 3,200 tested, 80% active;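 active = activation above the all-compound mean plus 3 SD, ignoring values outside control-based bounds, cut at about 4.8% in these data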;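 note: value is the 4 h activation minus the activation read at time zero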
# A number is an active result; – = inactive; · = no result shown.
SMILES,proCasp7 act,Neddyl block,procasp3 activ,proKLK7 act,proKLK7 act conf,EDANS-DABCYL int
CC(C)(C)C(=O)Nc1ccc(C(=O)NNC(=O)Cc2ccccc2)cc1,–,–,–,–,·,·
COc1ccc(-c2cc(C(=O)NN=C/C(C)=C/c3ccccc3)[nH]n2)cc1,·,·,·,–,·,·
COC[C@H]1CCCN1c1ccc2c(c1)O[C@@H]1CCN(C1)S2(=O)=O,·,·,·,–,·,·
C=CCn1c(N)c(C(=O)OC(C)CC)c2nc3ccccc3nc21 (stereo not given),·,·,·,69,–,–
O=C(NCCO)c1ccc(-c2cnc3cccnn23)cc1,·,·,·,48.3,62.8,78.2
COC(=O)[C@]12C[C@H](CC(=O)NCc3cccs3)C(=O)N(CCC3=CCCCC3)C1=C[C@H](COCc1ccccc1)O[C@@H]2C,·,·,·,–,·,·
O=C(O)c1cc(-c2ccco2)nc2ccccc12,–,·,–,20.7,16.2,16.0
O=C(OCC(=O)N1CCN(C(=O)c2ccco2)CC1)c1ccccc1NCCO,–,·,–,22,31,31
COc1ccc(N2C(=O)CC(N3CCN(Cc4ccc5c(c4)OCO5)CC3)C2=O)cc1 (stereo not given),–,–,–,53,–,–
Cc1nc2nc(-c3ccc(F)cc3)cn2nc1C,–,·,–,66.6,68.7,59.4
CCN(CC)C(=O)CC[C@@H]1CC[C@]2(CCCN(C(=O)c3ccno3)C2)O1,·,·,·,–,·,·
COC(=O)c1cc(NC(=O)CC(=O)c2cccc(N)c2)cc(C(=O)OC)c1,·,–,·,15,–,–
CCCCN1C2=C(C(=O)CC(C)(C)C2)C(c2ccccc2)C2=C1c1ccccc1C2=O (stereo not given),–,–,–,–,·,·
CC1CC(Nc2cccc(O)c2)=CC(=O)O1 (stereo not given),–,–,–,13.4,–,–
COC(=O)C1=CN(C)C=C(C(=O)OC)C1c1ccccc1Cl,–,·,–,24,76,77
COc1ccc(OC)c(NC(=O)CSc2ncnc3c2cnn3-c2ccccc2Cl)c1,–,–,–,·,·,·
O=C(COC(=O)C1CCC(=O)N1)Nc1cccc([N+](=O)[O-])c1 (stereo not given),–,–,–,–,·,·
O=C(COC(=O)c1ccccc1F)NNC(=O)c1ccccc1,–,–,–,–,·,·
O=C(NN1C(=O)c2ccccc2NC12CCCCC2)c1ccccc1,–,·,–,–,·,·
c1ccc(-c2nc(N3CCNCC3)nc3ccccc23)cc1,–,·,–,69,18,19
CCOc1cc(/C=C(\CC(=O)O)c2nc3ccccc3s2)ccc1OC,–,–,–,–,·,·
Cc1ccc(C)c(-c2nc3ccc(N)cc3[nH]2)c1,–,·,–,–,·,·
O=C(CCc1ccccc1)N[C@H]1[C@@H](OC(=O)C2CC2)CCC[C@@]12C(=O)N(Cc1ccccc1)c1ccccc12,·,·,·,–,·,·
CCOC(COC(=O)c1ccccc1C(=O)O)c1ccccc1 (stereo not given),·,–,·,–,·,·
c1ccc(-c2nc(N3CCCCC3)nc3ccccc23)cc1,–,·,–,22,–,–
SMILES,proCasp7 act,Neddyl block,procasp3 activ,proKLK7 act,proKLK7 act conf,EDANS-DABCYL int
Cc1oc2c(CN3CCC(C)CC3)c(O)ccc2c(=O)c1-c1ccccc1,–,·,–,36.5,40.1,44.8
O=C(Nc1nccs1)c1cc(-c2ccco2)nc2ccccc12,–,–,–,15.5,–,–
COc1cc(-c2cc(=O)c3ccc(O)cc3o2)cc(OC)c1OC,·,·,·,15,–,8.7
COc1cc(-c2cc(C(=O)OCC(=O)NC3CC3)c3ccccc3n2)cc(OC)c1OC,–,–,–,–,·,·
CCOC(=O)NN1C(=O)c2ccccc2NC1c1ccccn1 (stereo not given),–,·,–,–,·,·
Cc1oc2cc3oc(=O)c(CCC(=O)NCCCC(=O)O)c(C)c3cc2c1C,–,·,–,14,24,22
CN=c1scc(-c2c[nH]c3ccccc23)n1C,·,–,·,–,·,·
COc1ccc(-c2cc(C(F)(F)F)nc(SCCC(=O)N3CCN(C)CC3)n2)cc1,·,–,·,–,·,·
Cc1cc(=O)oc2cc(OC(=O)c3nn(C(C)C)c(=O)c4ccccc34)ccc12,–,·,–,46,70,79
CCN(CC(=O)NCc1ccc(F)cc1)C(=O)COc1ccccc1[N+](=O)[O-],–,–,–,31,–,–
COc1ccc(NC(=O)c2sc3nc(-c4cccnc4)ccc3c2N)cc1OC,–,–,–,56.0,14.8,15.7
C=CCn1c(N)c(C(=O)OC(C)(C)C)c2nc3ccccc3nc21,·,·,·,46,80,71
Cc1oc2c(CN3CCOCC3)c(O)ccc2c(=O)c1-c1ccc(Br)cc1,–,·,–,–,·,·
C#CCOc1ccc(C2C3=C(CC(C)(C)CC3=O)N(CC(=O)O)C3=C2C(=O)CC(C)(C)C3)cc1OC,–,–,–,–,·,·
COc1ccc(Nc2ncnc3c2c(C)c(C)n3CCCN(C)C)cc1,–,–,–,–,·,·
Cc1cc(=O)oc2c3c(cc(OCC(=O)NCCC(=O)O)c12)OC(C)(C)CC3,·,·,·,40,64,64
Cc1cc(N(C)Cc2ccccc2)nc(-c2ccccc2)n1,–,–,–,–,·,·
CCCC(C)c1oc(=O)cc(O)c1C (stereo not given),–,–,–,–,·,·
O=C(COC(=O)c1ccccc1NCCO)NCCC1=CCCCC1,–,·,–,–,·,·
CC(=O)c1cc(C)ccc1OC(=O)c1cccc2nc(C)oc12,–,–,–,13,–,–
CCOC(=O)N1C(=O)C[C@](Sc2ccc(OC)cc2)(C(=O)N2CCCC2)[C@H]1c1ccc(OC)cc1,·,·,·,–,·,·
COc1ccc(OC)c2c1C(=O)C(Cl)=C(Cl)C2=O,–,–,–,–,·,·
